From the array DNA melting data of Ke et al. (doi:10.1101/2024.01.08.574731)

Legend:
[1] = folding enthalpy; higher = less favourable; fluorescence melt of hairpins on a sequencing array, two-state fit; settings: sodium 0.088 M
Outline: (§1)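 Folding enthalpy and melting temperature come from bootstrapped two-state fits to Cy3 fluorescence of library hairpins carrying annealed Cy3 and quencher oligos on a sequenced MiSeq flow cell. Imaging was done in 50 mM Na-HEPES pH 8.0, 25 mM NaCl, stepping by 2.5 °C up to 60 °C, and signals were normalised to pre-quench Cy3 and to control constructs. Results of four replicates were combined by inverse variance, and fitted temperatures were raised by 9.35 °C to match UV melts.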

[2] = melting temperature; fluorescence melt of hairpins on a sequencing array, two-state fit, raised by 9.35 °C to match UV melts; settings: sodium 0.088 M
Outline: as §1

Row | Sequence | folding enthalpy [1] | Tm [2]
1 | GTTCTCGAAAGAGCAAC ((((((....))).))) | -17 kcal/mol | 32.7 °C
2 | GGTTAGGGAAACCTAACC (((((((....))))))) | -46.4 kcal/mol | 58.3 °C
3 | GATCACCGGGTGATC ((((((...)))))) | -30.8 kcal/mol | 55 °C
4 | GCCTAAGGAAACTCAGGC ((((.((....)).)))) | -31.3 kcal/mol | 35.6 °C
5 | GCAGTGACGAAAGTCTGC (((..(((....)))))) | -23.8 kcal/mol | 48 °C
6 | GTTAGTGGAAACACTAGC (.(((((....))))).) | -21.1 kcal/mol | 40 °C
7 | GGAGGCGAAAGCCCCTCC ((((((....)))..))) | -12.6 kcal/mol | 59.1 °C
8 | GCTAAGCGAAAGCCCAGC (((..((....))..))) | -16.8 kcal/mol | 34.5 °C
9 | GCAAAGGGAAACCCTTGC ((((.((....)).)))) | -29.5 kcal/mol | 46 °C
10 | GATCATGCCTATGATC ((((((....)))))) | -42.4 kcal/mol | 52.3 °C
11 | GTTGACGAAAGTCTCAAC ((((((....)))..))) | -9.94 kcal/mol | 28 °C
12 | GCCACTGCGAAAGCAGGC (((..(((....)))))) | -8.9 kcal/mol | 46 °C
13 | GCCACGCGAAAGCTGGGC (((..((....))..))) | -27 kcal/mol | 60 °C
14 | GTTAAACGAAAGTTCAAC (((.(((....))).))) | -22.6 kcal/mol | 30.3 °C
15 | GCTGAGCGAAAGCCAAGC (((..((....))..))) | -18.8 kcal/mol | 48.6 °C
16 | CGATGTCGGAAACGATCG (((..(((....)))))) | -17.3 kcal/mol | 36.2 °C
17 | GCCCCGCGAAAGCGCTGC ((..(((....)))..)) | -9.38 kcal/mol | 31.6 °C
18 | GGGACCGAAAGGTAGCCC ((((((....)))..))) | -16 kcal/mol | 43.2 °C
19 | GCGTCCATACGC ((((....)))) | -23.3 kcal/mol | 52.7 °C
20 | TCCTGGAAACAGGA (((((....))))) | -18.4 kcal/mol | 45.5 °C
21 | GCTAGCGAAAGCTAAGC ((((((....))).))) | -22.4 kcal/mol | 54.6 °C
22 | GTAAACTCGAAAGAGTAC (((..(((....)))))) | -11.9 kcal/mol | 31 °C
23 | GGATAACGAAAGTTTTCC (((.(((....))).))) | -27.6 kcal/mol | 43.7 °C

Row | Sequence | folding enthalpy [1] | Tm [2]
24 | GATCCATAGATGGATC ((((((....)))))) | -33.5 kcal/mol | 51.2 °C
25 | CGACGACGGAAACGTTCG (((..(((....)))))) | -14.5 kcal/mol | 36.9 °C
26 | GATCGATTGTTCGATC ((((((....)))))) | -37.4 kcal/mol | 53.1 °C
27 | GATCTGGTGCAGATC ((((((...)))))) | -31.1 kcal/mol | 49.5 °C
28 | GCCAGCGAAAGCTGTGGC ((((((....)))..))) | -15.1 kcal/mol | 56.6 °C
29 | GAGGGCGAAAGCCGCCTC ((((((....)))..))) | -9.67 kcal/mol | 36.3 °C
30 | GCTGCGCGAAAGCGATGC ((..(((....)))..)) | -18.6 kcal/mol | 58 °C
31 | GAGGCAGAAATGCCTC ((((((....)))))) | -37.8 kcal/mol | 60.7 °C
32 | GTTCAAGGAAACTTGGAC ((.((((....)))).)) | -20.7 kcal/mol | 43.7 °C
33 | GGAACCGAAAGGTGTCC ((((((....))).))) | -17.7 kcal/mol | 47.5 °C
34 | GATCTGCGATCAGATC ((((((....)))))) | -33.9 kcal/mol | 47.1 °C
35 | GCTTTTCGAAAGAAGAGC (((.(((....))).))) | -30.7 kcal/mol | 47.4 °C
36 | GTGCATGCGAAAGCACAC (((..(((....)))))) | -12.2 kcal/mol | 46.3 °C
37 | GCGTATGGAAACATGCGC (((.(((....))).))) | -38.2 kcal/mol | 57 °C
38 | GATCGGGGTGCCGATC ((((((....)))))) | -52.3 kcal/mol | 59.3 °C
39 | GTACCCGAAAGGGGGTAC ((((((....)))..))) | -18.1 kcal/mol | 49.6 °C
40 | GCGTCGCGAAAGCTGCGC (((..((....))..))) | -22.5 kcal/mol | 61.7 °C
41 | GTAGTTCGAAAGAAGTAC (((.(((....))).))) | -25 kcal/mol | 46 °C
42 | GCGACTGGTCGC ((((....)))) | -38.1 kcal/mol | 60.3 °C
43 | GCCTAGCGAAAGCGGGGC (((..((....))..))) | -22.3 kcal/mol | 65.9 °C
44 | GGTAAAGAAATTTACC ((((((....)))))) | -26 kcal/mol | 40.1 °C
45 | GAATACCGAAAGGTCTTC (((.(((....))).))) | -24.1 kcal/mol | 36.7 °C
46 | GTTGGGGGAAACTCCAGC (.(((.(....).))).) | -23.5 kcal/mol | 35.8 °C

Row | Sequence | folding enthalpy [1] | Tm [2]
47 | GCGTCCGAAAGGAACGC ((((((....))).))) | -35.7 kcal/mol | 64.9 °C
48 | GCGTTCGAAAGAACTCGC ((((((....)))..))) | -17 kcal/mol | 44.7 °C
49 | CGGCCCGGAAACGGCCG (((.(((....)))))) | -31 kcal/mol | 63.7 °C
50 | GGACGAGGAAACTCGTTC (.(((((....))))).) | -32.5 kcal/mol | 51.6 °C
51 | GGGATAGGAAACTATTCC ((.((((....)))).)) | -34.3 kcal/mol | 40.7 °C
52 | GAATGGCCGAAAGGCTTC (((..(((....)))))) | -6.89 kcal/mol | 27.6 °C
53 | GATCCGGCTCGGATC ((((((...)))))) | -39.6 kcal/mol | 59.7 °C
54 | GCAAGGCGAAAGCTTCGC ((.(.((....)).).)) | -12.2 kcal/mol | 40.9 °C
55 | GATCGGGTAACCGATC ((((((....)))))) | -36.6 kcal/mol | 68.1 °C
56 | GATCAGCGGCCTGATC ((((((....)))))) | -36.9 kcal/mol | 49.8 °C
57 | GCCACGCGAAAGCTCGGC (((..((....))..))) | -22 kcal/mol | 51.2 °C
58 | GATCTGGAGCCAGATC ((((((....)))))) | -37.6 kcal/mol | 49.5 °C
59 | GCGGTTCGAAAGAAACGC (((.(((....))).))) | -33.7 kcal/mol | 69.1 °C
60 | GGTAATCGAAAGATCACC (((.(((....))).))) | -25.6 kcal/mol | 39.2 °C
61 | GTATTCGGAAACGGATAC ((((.((....)).)))) | -33.2 kcal/mol | 45.1 °C
62 | GCTGTCGAAAGACAAGC ((((((....))).))) | -27.8 kcal/mol | 54.4 °C
63 | GAATCCGGAAACGGATCC (.(((((....))))).) | -14.2 kcal/mol | 40.6 °C
64 | GCTGCGGGAAACCGTAGC (((.(((....))).))) | -49.1 kcal/mol | 58.5 °C
65 | GCGAATGGTCGC ((((....)))) | -10.4 kcal/mol | 47.8 °C
66 | GCGCTCACGAAAGTGCGC (((..(((....)))))) | -37.8 kcal/mol | 60 °C
67 | GATCCATCGTTGGATC ((((((....)))))) | -43.1 kcal/mol | 51.7 °C
68 | GATCGGACATCCGATC ((((((....)))))) | -38.7 kcal/mol | 55.3 °C
69 | GCGTTCCAACGC ((((....)))) | -27.7 kcal/mol | 55.6 °C

Row | Sequence | folding enthalpy [1] | Tm [2]
70 | GCAATGGAAACATTGC ((((((....)))))) | -42.1 kcal/mol | 58.1 °C
71 | GGTCACGAAAGTGAGACC ((((((....)))..))) | -15.7 kcal/mol | 45.8 °C
72 | GGCGATGGAAACATCGTC (.(((((....))))).) | -45.8 kcal/mol | 56.5 °C
73 | GGCCGCGAAAGCGTTGCC ((((((....)))..))) | -16.8 kcal/mol | 56 °C
74 | AGACAGAAATGTCT (((((....))))) | -15.8 kcal/mol | 41.7 °C
75 | GATTTGGGAAACCAGATC (((.(((....))).))) | -35.9 kcal/mol | 37.7 °C
76 | GGACATGCGAAAGCATCC (((..(((....)))))) | -10.8 kcal/mol | 28.6 °C
77 | GATTGACCGAAAGGTATC (((..(((....)))))) | -11.6 kcal/mol | 28.5 °C
78 | GGGAACGAAAGTTCACCC ((((((....)))..))) | -20.7 kcal/mol | 51.6 °C
79 | GGACCTGGAAACAGGTCC (((((((....))))))) | -28.2 kcal/mol | 68.7 °C
80 | GGGCCCGAAAGGGTGCCC ((((((....)))..))) | -15.7 kcal/mol | 60.2 °C
81 | GTTTTTGGAAACGAAAAC (((((.(....).))))) | -31.3 kcal/mol | 40.4 °C
82 | GATCCGACTCGGATC ((((((...)))))) | -38.9 kcal/mol | 55.7 °C
83 | GTCAAACGAAAGTTCGAC (((.(((....))).))) | -30.7 kcal/mol | 43.1 °C
84 | GCAGTGCGAAAGCATTGC (((.(((....))).))) | -55.4 kcal/mol | 58.9 °C
85 | TCATGGAAACATGA (((((....))))) | -24.5 kcal/mol | 39.8 °C
86 | GTTAAAGGAAACTTTAGC (.(((((....))))).) | -20.6 kcal/mol | 27.6 °C
87 | GTAAGACGAAAGTCGTAC (((.(((....))).))) | -17.8 kcal/mol | 50.4 °C
88 | GTACTCGAAAGAGGTTAC ((((((....)))..))) | -8.46 kcal/mol | 26.6 °C
89 | GGACCTGGAAACGGGTTC (.(((.(....).))).) | -26.6 kcal/mol | 38.6 °C
90 | GGGTCCTCGAAAGAGCCC (((..(((....)))))) | -15.3 kcal/mol | 40 °C
91 | GACGGGGGAAACCCTGTC (((.(((....))).))) | -37.1 kcal/mol | 54.4 °C
92 | GGCCTGCGAAAGCAAGCC (((.(((....))).))) | -30.1 kcal/mol | 58.5 °C
